In the library only some 1.9% were active in any assay of this set; here they are far more common.
Runt-SMMHC FRET: inhibitors of RUNX1 Runt–CBFb-SMMHC binding, primary screen, biochemical, FRET, Cerulean-Runt, Venus-CBFb-SMMHC, uHTS; Runt-related transcription factor 1 (Homo sapiens) + Core-binding factor subunit beta …; Cerulean-Runt/Venus-CBFb-SMMHC FRET ratio 530/480, 1 h; inhibition, % at 20 µM; hit rate 0.74% among 220,000; AID 1434, 2008;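 active means mean inhibition across duplicate retests at 20 µM reaching about 50%, limit read from the data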;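 further: 0% = DMSO wells and 100% = wells with excess untagged CBFb-SMMHC; inhibitors lower the FRET ratio by blocking Runt binding to CBFb-SMMHC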
RanGTP-Impb inh: inhibitors of RanGTP-importin-beta interaction, primary screen, biochemical, FRET, CFP-Ran, YFP-importin-beta, homogeneous; hit rate 1.1% among 300,000; inhibition, % (concentration not given with the values); Ran GTPase (GTP-bound) - importin-beta complex; cell-free CFP-Ran/YFP-importin-beta FRET ratio;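 active means more than half of the replicate wells show a fall in the fluorescence ratio signal beyond about 16%, limit read from the data, passing the limit was not always enough; inconclusive means exactly half of the replicate wells pass the set limit; inactive means fewer than half of replicates pass the limit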;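 further: 0% = DMSO wells and 100% = Ran loaded with GDP instead of GTP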
Hck-Nef inh: inhibitors of Nef-activated human Hck kinase, primary screen, biochemical, Z-Lyte FRET, 384-well, Hck-YEEI; hit rate 0.68% among 220,000; inhibition, % at 20 µM; Tyrosine-protein kinase HCK (Homo sapiens), P08631; Recombinant Hck-YEEI plus Nef, Z-Lyte FRET kinase assay;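 active means Hck-Nef kinase inhibition above about 50%, limit read from the data; inactive means inhibition below that limit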;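 further: 0% = DMSO with Hck plus Nef and 100% = Hck alone without Nef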
Target sequence (P08631 whole entry, looked up): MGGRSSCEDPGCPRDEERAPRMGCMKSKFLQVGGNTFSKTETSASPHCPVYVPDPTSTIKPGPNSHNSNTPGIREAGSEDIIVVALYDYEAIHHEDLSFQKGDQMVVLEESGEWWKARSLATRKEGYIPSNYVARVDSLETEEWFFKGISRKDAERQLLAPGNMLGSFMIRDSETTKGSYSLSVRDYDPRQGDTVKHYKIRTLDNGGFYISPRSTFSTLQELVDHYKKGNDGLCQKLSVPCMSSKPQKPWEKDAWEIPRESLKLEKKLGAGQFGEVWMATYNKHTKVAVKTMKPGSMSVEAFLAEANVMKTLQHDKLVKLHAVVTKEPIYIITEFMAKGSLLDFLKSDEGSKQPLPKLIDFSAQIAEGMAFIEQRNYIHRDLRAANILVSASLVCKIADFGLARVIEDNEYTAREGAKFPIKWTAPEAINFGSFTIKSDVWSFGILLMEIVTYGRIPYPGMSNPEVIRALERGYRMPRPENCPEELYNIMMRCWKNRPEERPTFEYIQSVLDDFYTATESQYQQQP
Runt-CBFb FRET: inhibitors of RUNX1 Runt–CBFb binding, primary screen, biochemical, FRET, Cerulean-Runt, Venus-CBFb, uHTS; Runt-related transcription factor 1 (Homo sapiens) + Core-binding factor subunit beta …; Cerulean-Runt/Venus-CBFb FRET ratio 530/480, 1 h; inhibition, % at 20 µM; hit rate 0.46% among 220,000; AID 1496, 2009;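 active means inhibition over about 50% at 20 µM in the single-dose screen, limit read from the data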;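 further: 0% = DMSO wells and 100% = excess unlabeled CBFb competitor control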
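Assay system: Cerulean-Runt domain fusion protein, energy donor; Signal: fluorescence energy transfer, 422 nm excitation, 530/480 nm emission; Timing: 1 h compound exposure, room temperature; Control set: unlabeled CBFb; Medium: Tris buffer pH 7.5 with salts and BSA; Compound: single test concentration of 20 µM, 1% DMSO final; Probe or stimulus: Venus-CBFb 100 nM.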
Runt-CBFb TRFRET: inhibitors of RUNX1 Runt–CBFb binding, biochemical, TR-FRET | hit rate 20% among 480 | TR-FRET RUNX1 Runt domain-CBFb binding | AID 1502, 2009 | inhibition, % at 20 µM | shares compounds with Runt-CBFb FRET; in the data active means inhibition above about 40%
Starred values were filed as active, the others as inactive; u = inconclusive; x = no result given.

SMILES	Runt-SMMHC FRET	RanGTP-Impb inh	Hck-Nef inh	Runt-CBFb FRET	Runt-CBFb TRFRET
O=C(OCc1nc2ccccc2s1)c1cc2ccccc2oc1=O	-0.9	2.7	2.6	-0.4	x
CCOC(=O)C1(Cc2ccc(OC)cc2)CCN(C(=O)c2cncs2)CC1	-4.6	-1.5	-0.1	53.9*	34.3
Cc1nnc(Sc2cc(NCCO)c([N+](=O)[O-])c3nonc23)s1	31.3	-0.6	-9.2	52.2*	26.9
CC1CCC(NC(=O)C2CCN(c3c4c(nc5ncnn35)CCC4)CC2)CC1 (stereo unspecified)	x	0.5	x	x	x
CCSc1nnc(NC(=O)C2CCCN(S(=O)(=O)c3cnc[nH]3)C2)s1 (stereo unspecified)	0.5	-1.6	22.0	64.2*	-10.2
COc1ccc(/C=N/NC(=O)c2nc(-c3ccccc3)n(-c3ccccc3)n2)cc1OC	-5.4	0.6	0.3	76.0*	-9.7
CC(C)(C)OC(=O)N1CCC(C(=O)N2CCOCC2)CC1	0.3	1.2	5.6	84.3*	-49.9
CCCCn1c(N)c(N(CC(C)C)C(=O)CSc2nnc(-c3ccc(Cl)cc3)o2)c(=O)[nH]c1=O	x	7.0	x	x	x
COc1cc(-c2nc3ccccc3s2)ccc1O	154.3*	0.3	154.6*	78.7*	34.1
C=CCN(CC=C)C(=O)c1ccc(OC2CCN(S(=O)(=O)N(C)C)CC2)cc1	-0.9	-0.6	14.9	1.1	x
O=C(CCNS(=O)(=O)c1cccc2nsnc12)NCc1ccccc1	x	-5.9	x	x	x
COc1ccccc1-c1coc2c(CN3CCCC(C)C3)c(O)ccc2c1=O (stereo unspecified)	x	0.8	x	x	x
CC(C)Cn1c(N)c(C(=O)NCC2CCCO2)c2nc3ccccc3nc21 (stereo unspecified)	57.7*	82.2*	53.2*	52.1*	30.9
O=C(NC(=S)Nc1ccc2nc[nH]c2c1)c1ccccc1	x	-4.4	x	x	x
COc1ccc(S(=O)(=O)N(C(=O)C(C)C)c2ccc3oc(=O)sc3c2)cc1	55.9*	0.2	2.0	53.1*	4.4
C=CCn1c(N)c(C(=O)OC(C)(C)C)c2nc3ccccc3nc21	95.2*	29.4*	41.1	69.8*	-5.1
COCCOC(=O)C(C#N)c1nc2ccccc2nc1N1CCN(Cc2ccccc2)CC1 (stereo unspecified)	96.9*	5.5	2.8	53.4*	0.8
NS(=O)(=O)c1ccc(NC(=S)NC2CCCC2)cc1	31.0	1.8	14.7	54.8*	-16.3
CSCCC(NC(=O)/C(=C\c1ccc(Cl)cc1)NC(=O)c1ccccc1)C(=O)O (stereo unspecified)	9.7	1.4	-10.1	0.6	x
COc1ccc(C2C(C#N)=C(N)N(Nc3ccccc3)C3=C2C(=O)CC(C)(C)C3)cc1C (stereo unspecified)	101.5*	3.3	0.5	61.5*	-2.8
Cc1ncc([N+](=O)[O-])n1CCOC(=O)NC(NCc1ccccc1Cl)C(Cl)(Cl)Cl (stereo unspecified)	0.6	1.7	1.1	-0.8	x
Clc1cnc(N/N=C/c2cccs2)c(Cl)c1	2.1	-3.8	1.5	-1.4	x
CCCOc1ccccc1-c1nc2c([nH]1)c(=O)[nH]c(=O)n2C	132.7*	74.5*	3.0	75.3*	-12.8
O=C(NC1CCCc2ccccc21)C1CCC(CNS(=O)(=O)c2cccc3nsnc23)CC1 (stereo unspecified)	-2.2	u	0.3	83.1*	17.6
O=C(Oc1cc2oc(=O)c3c(c2cc1Cl)CCCC3)c1cccs1	133.1*	x	77.9*	76.4*	26.2
SMILES	Runt-SMMHC FRET	RanGTP-Impb inh	Hck-Nef inh	Runt-CBFb FRET	Runt-CBFb TRFRET
COc1ccc(CNC(=O)CSc2ncn[nH]2)cc1OC	x	0.3	x	x	x
COCCCNC(=O)c1cc2c(=O)n3cccc(C)c3nc2s1	x	-6.4	x	x	x
NC(=O)c1cc2cc(Cc3ccccc3Cl)ccc2oc1=O	1.1	-1.2	21.9	-1.0	x
O=C1CC(c2ccccc2)c2cccc(F)c21 (stereo unspecified)	x	2.6	x	x	x
O=C(Nc1ccc(-c2nc3ccccc3s2)c(O)c1)C1=COCCO1	128.4*	-31.0	67.3*	59.3*	2.0
Cc1cccc(-c2cc(C(=O)Nc3ccc4c(c3)OCCO4)c3ccccc3n2)c1	-7.2	2.8	1.5	-2.4	x
CCOC(=O)c1c(NC(=S)Nc2ccc(OCC)cc2)sc2c1CCN(C)C2	51.9*	18.7*	-54.7	82.4*	13.3
O=C(N/N=C/c1ccc2c(c1)OCO2)C1COc2ccccc2O1 (stereo unspecified)	-1.9	-2.9	1.3	-1.4	x
Cc1ccc(C(=O)NC(=S)Nc2ccccc2N2CCOCC2)cc1C	x	-0.8	x	x	x
CC(=O)c1cccc(NC(=S)NC(=O)c2ccccc2)c1	-0.4	-0.7	0.9	-2.4	x
CCOC(=O)c1c(/N=C/c2cccc(C)c2O)sc2c1CCN(C)C2	13.0	12.0	-0.8	36.8	x
COc1cc(/C=N/Nc2snc(SC)c2C#N)ccc1O	27.0	10.2	2.3	30.3	x
CN(C(=O)c1ccccn1)c1nnc(-c2cccnc2)s1	-2.0	x	1.5	82.1*	-6.3
O=c1cc(N2CCc3ccccc32)[nH]c(=O)n1-c1ccc(Br)cc1	7.3	-7.1	-0.1	7.1	x
Cc1ccc2nc3c(cc(C(=O)NCc4cccnc4)c(=N)n3C(C)C)c(=O)n2c1	38.6	x	x	13.0	x
CCOC(=O)Cn1c2ccccc2c2nc3ccccc3nc21	-28.5	1.7	7.6	-0.1	x
CCN(Cc1ccccc1)c1ccc(/C=N/NC(=S)NC(C)C)cc1	33.8	-2.0	2.0	19.0	x
CCC(=O)N(CCC1(c2ccccc2OC)CCOC(C(C)C)C1)Cc1ccco1 (stereo unspecified)	0.2	1.9	6.6	-5.8	x
COc1ccc(OC)c(C2Nc3c(Cl)ccc(C(=O)O)c3C3C=CCC32)c1 (stereo unspecified)	14.1	-0.4	-6.9	20.9	x
CN1CCc2c(sc3c2C(=O)NC(c2cccs2)N3)C1 (stereo unspecified)	77.6*	117.8*	5.7	61.5*	-5.6
CCOC(=O)[C@H]1[C@H]2COc3cc(OC)ccc3[C@@H]2N2C(=O)N(c3ccc(Cl)cc3)C(=O)[C@@]12C	x	2.8	x	x	x
CCc1nc2sc3c(O)cc(=O)[nH]c3c2cc1C	56.2	-0.8	11.8	52.2*	53.9*
CC(C)OCCCn1c(=N)c(S(=O)(=O)c2ccccc2)cc2c(=O)n3ccccc3nc21	x	-3.4	x	x	x
CCN(CCO)C(=O)c1ccc2nc(Cc3ccc(OC)cc3)oc2c1	x	2.3	x	x	x
O=C(CSc1nc(-c2ccccc2)nc2c1Cc1ccccc1O2)Nc1ccccc1	0.0	-4.1	4.1	1.7	x
COCCNC(=O)c1c(N)n(-c2cccc(C)c2)c2nc3ccccc3nc12	78.8*	97.4*	60.0*	60.4*	24.7
N#Cc1c(NC(=O)C2CC(c3ccccc3Cl)=NO2)sc2c1CCC2 (stereo unspecified)	0.0	2.8	0.6	0.5	x

Assay outcomes (PubChem)
